Measured values from ChEMBL document CHEMBL3797187, “Design, synthesis and biological evaluation of potent FAAH inhibitors” (Bioorg Med Chem Lett, 2016).

Key:
[1] = Cytotoxicity against human HT-29 cells assessed as growth inhibition at 10 uM after 72 hrs by MTS assay relative to control; assay type: cell-based; settings: read-out: GI
Outline: (§1)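 Test compounds at 10 µM on human colorectal adenocarcinoma HT29 and human embryonic kidney HEK293 cells. Cell proliferation scored colorimetrically by MTS tetrazolium reduction to formazan (NADPH-dependent oxidoreductase activity as viable-cell readout). Reported as % inhibition at 10 µM.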

[2] = Cytotoxicity against human HEK293 cells assessed as growth inhibition at 10 uM after 72 hrs by MTS assay relative to control; assay type: cell-based; settings: read-out: GI; outline: as §1
[3] = biological target: T1, Fatty-acid amide hydrolase 1 (Homo sapiens) (UniProt O00519); assay: Inhibition of human recombinant FAAH expressed in sf21 cells using AMC-AA as substrate at 10 uM preincubated for 15 mins followed by substrate addition measured after 2 hrs by spectrophotometric analysis relative to control
T1 sequence (whole entry): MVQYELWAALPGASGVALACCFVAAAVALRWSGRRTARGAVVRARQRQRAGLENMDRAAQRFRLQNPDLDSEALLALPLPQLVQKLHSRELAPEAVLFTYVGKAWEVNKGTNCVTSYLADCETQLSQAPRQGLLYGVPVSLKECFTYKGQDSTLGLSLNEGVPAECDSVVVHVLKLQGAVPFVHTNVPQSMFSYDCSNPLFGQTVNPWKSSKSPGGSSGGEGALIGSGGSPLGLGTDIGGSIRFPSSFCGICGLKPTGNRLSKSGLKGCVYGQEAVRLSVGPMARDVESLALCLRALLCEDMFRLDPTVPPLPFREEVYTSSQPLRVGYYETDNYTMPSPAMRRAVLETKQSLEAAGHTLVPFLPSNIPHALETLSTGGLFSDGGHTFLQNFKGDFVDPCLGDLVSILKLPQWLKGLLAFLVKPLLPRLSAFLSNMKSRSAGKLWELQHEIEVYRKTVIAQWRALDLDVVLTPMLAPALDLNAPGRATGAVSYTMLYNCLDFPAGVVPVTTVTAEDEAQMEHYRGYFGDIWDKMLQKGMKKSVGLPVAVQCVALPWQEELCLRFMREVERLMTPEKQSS
Outline: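 Human recombinant FAAH expressed in SF21 cells, 4 U/mL, preincubated 15 min with compound at 37 °C in Tris buffer pH 9. Hydrolysis of the fluorogenic substrate AMC-arachidonamide then measured. Single-point screen at 10 µM as % inhibition. IC50 from concentration-response, mean ± SEM of three experiments performed in duplicate.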

[4] = biological target: T2, Fatty-acid amide hydrolase 1 (Homo sapiens, UniProt O00519); assay: Inhibition of human recombinant FAAH expressed in sf21 cells using AMC-AA as substrate preincubated for 15 mins followed by substrate addition measured after 2 hrs by spectrophotometric analysis
T2 sequence (O00519 whole entry): T1 sequence (whole entry)
Outline: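 Human recombinant FAAH expressed in SF21 cells, 4 U/mL, preincubated 15 min with compound at 37 °C in Tris buffer pH 9. Hydrolysis of the fluorogenic substrate AMC-arachidonamide then measured. IC50 from concentration-response, mean ± SEM of three experiments performed in duplicate.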

[5] = biological target: T1, Fatty-acid amide hydrolase 1 (Homo sapiens); assay: Potency index, ratio of 5-(4-Pentyloxy-phenyl)-isoxazole-3-carboxylic acid adamantan-1-ylamide IC50 to compound IC50 for human recombinant FAAH expressed in sf21 cells

Compound	inhibition at 72 h, 10 µM [1] [%]	inhibition at 72 h, 10 µM [2] [%]	inhibition [3] [%]	IC50 [4] [nM]	Ratio IC50 [5]
O=C(NC12CC3CC(CC(C3)C1)C2)c1cc(-c2ccc(-c3ccc4c(c3)OCO4)cc2)on1	0	9	18	–	–
CN1CCN(C(=O)c2ccc(-c3ccc(-c4cc(C(=O)NC56CC7CC(CC(C7)C5)C6)no4)cn3)cc2)CC1	0	3	10	–	–
CN1CCN(C(=O)c2cccc(-c3ccc(-c4cc(C(=O)NC56CC7CC(CC(C7)C5)C6)no4)cc3)c2)CC1	55	47	44	–	–
COc1cc(-c2ccc(-c3cc(C(=O)NC45CC6CC(CC(C6)C4)C5)no3)cc2)cc(OC)c1OC	6	32	42	–	–
O=C(NC12CC3CC(CC(C3)C1)C2)c1cc(-c2ccc(-c3ccco3)cc2)on1	0	12	31	–	–
NC(=O)c1cccc(-c2ccc(-c3cc(C(=O)NC45CC6CC(CC(C6)C4)C5)no3)cc2)c1	0	3	11	–	–
O=C(NC12CC3CC(CC(C3)C1)C2)c1cc(-c2ccc(-c3ccccc3)nc2)on1	0	14	23	–	–
CC(=O)c1ccc(-c2ccc(-c3cc(C(=O)NC45CC6CC(CC(C6)C4)C5)no3)cc2)cc1	4	5	18	–	–
NC(=O)c1cccc(-c2cccc(OC(=O)NC3CCCCC3)c2)c1 [URB-597]	0	0	98	–	–
COc1ccc(-c2ccc(-c3cc(C(=O)NC45CC6CC(CC(C6)C4)C5)no3)cc2)cc1OC	7	29	14	–	–
COc1cccc(-c2ccc(-c3cc(C(=O)NC45CC6CC(CC(C6)C4)C5)no3)cc2)c1	0	20	58	720	–
O=C(NC12CC3CC(CC(C3)C1)C2)c1cc(-c2ccc(-c3cnc4ccccc4c3)cc2)on1	0	24	22	–	–
O=C(NC12CC3CC(CC(C3)C1)C2)c1cc(-c2ccc(-c3ccc(C(=O)N4CCOCC4)cc3)cc2)on1	0	23	24	–	–
O=C(NC12CC3CC(CC(C3)C1)C2)c1cc(-c2ccc(-c3ccc(C(=O)N4CCOCC4)cc3)nc2)on1	0	10	12	–	–
CN1CCN(Cc2ccc(-c3ccc(-c4cc(C(=O)NC56CC7CC(CC(C7)C5)C6)no4)cc3)cc2)CC1	90	89	41	–	–
COc1ccc(-c2ccc(-c3cc(C(=O)NC45CC6CC(CC(C6)C4)C5)no3)cc2)cc1	0	2	15	–	–

Compound	inhibition at 72 h, 10 µM [1] [%]	inhibition at 72 h, 10 µM [2] [%]	inhibition [3] [%]	IC50 [4] [nM]	Ratio IC50 [5]
CCCCCOc1ccc(-c2cc(C(=O)NC34CC5CC(CC(C5)C3)C4)no2)cc1	–	–	79	–	–
NC(=O)c1cccc(-c2ccc(-c3cc(C(=O)NC45CC6CC(CC(C6)C4)C5)no3)cn2)c1	14	1	20	–	–
N#Cc1cccc(-c2ccc(-c3cc(C(=O)NC45CC6CC(CC(C6)C4)C5)no3)cc2)c1	0	0	64	240	2
COc1ccccc1-c1ccc(-c2cc(C(=O)NC34CC5CC(CC(C5)C3)C4)no2)cc1	2	25	47	–	–
O=C(NC12CC3CC(CC(C3)C1)C2)c1cc(-c2ccc(-c3ccc(CN4CCOCC4)cc3)cc2)on1	0	20	16	–	–
CN1CCN(Cc2cccc(-c3ccc(-c4cc(C(=O)NC56CC7CC(CC(C7)C5)C6)no4)cc3)c2)CC1	97	93	63	1130	–
O=C(NC12CC3CC(CC(C3)C1)C2)c1cc(-c2ccc(-c3cccc(CN4CCOCC4)c3)cc2)on1	0	38	69	830	–
O=C(NC12CC3CC(CC(C3)C1)C2)c1cc(-c2ccc(-c3cccc(C(=O)N4CCOCC4)c3)cc2)on1	10	54	49	–	–
CC(=O)c1cccc(-c2ccc(-c3cc(C(=O)NC45CC6CC(CC(C6)C4)C5)no3)cc2)c1	1	16	56	590	–
CC(=O)c1cccc(-c2ccc(-c3cc(C(=O)NC45CC6CC(CC(C6)C4)C5)no3)cn2)c1	0	18	22	–	–
O=C(NC12CC3CC(CC(C3)C1)C2)c1cc(-c2ccc(-c3ccncc3)cc2)on1	1	9	17	–	–
O=C(NC12CC3CC(CC(C3)C1)C2)c1cc(-c2ccc(-c3ccncc3)nc2)on1	0	1	23	–	–
CC(=O)c1ccc(-c2ccc(-c3cc(C(=O)NC45CC6CC(CC(C6)C4)C5)no3)cn2)cc1	0	5	13	–	–
NC(=O)c1ccc(-c2ccc(-c3cc(C(=O)NC45CC6CC(CC(C6)C4)C5)no3)cc2)cc1	0	4	10	–	–
CN1CCN(C(=O)c2ccc(-c3ccc(-c4cc(C(=O)NC56CC7CC(CC(C7)C5)C6)no4)cc3)cc2)CC1	24	37	23	–	–
